Measurements published in ChEMBL document CHEMBL3124843, “Synthesis, cytostatic, antimicrobial, and anti-HCV activity of 6-substituted 7-(het)aryl-7-deazapurine ribonucleosides” (J Med Chem, 2014).
Active and inactive are the calls of the source. How the calls were made is not given here.

Tests used:
[1] = Cytotoxicity against human HuH7 cells infected with Hepatitis C virus subtype 1b; assay type: cell-based, Huh-7
[2] = test system: K562; test: Cytostatic activity against paclitaxel-resistant human K562 cells after 72 hrs by MTT assay; assay type: functional, cell-based; settings: K562, 72 h
How it was run: (§1)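 IC50 is the concentration that cuts cell growth by 50%, read by quantitative metabolic MTT staining after a 3-day treatment. The resistant sublines were made by raising the concentration of the cytotoxic drug step by step. CEM-DNR-bulk (daunorubicin-selected) stably overexpresses mrp-1. K562-TAX (paclitaxel-selected) expresses only mdr-1. HCT116p53−/− carries null p53 alleles. BJ and MRC-5 are nonmalignant fibroblasts.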

[3] = Cytotoxicity against human HuH7 cells infected with Hepatitis C virus subtype 2a; assay type: cell-based, Huh-7
[4] = test system: Pseudomonas aeruginosa; test: Antibacterial activity against multi-resistant Pseudomonas aeruginosa A/16575 after 24 hrs; assay type: functional, organism-based
[5] = test system: Staphylococcus aureus; test: Antibacterial activity against Staphylococcus aureus CCM 3953 after 24 hrs; assay type: functional, organism-based
[6] = test system: HL-60; test: Antiproliferative activity against human HL60 cells after 72 hrs by XTT assay; assay type: functional, cell-based; settings: HL-60, 72 h
How it was run: (§2)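 Antiproliferative test on HL-60 promyelocytic leukemia and HeLa S3 cervical carcinoma cells growing in liquid suspension.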

[7] = test system: Staphylococcus aureus; test: Antibacterial activity against methicillin-resistant Staphylococcus aureus MRSA 4591 after 24 hrs; assay type: functional, organism-based
[8] = test system: K562; test: Cytostatic activity against human K562 cells after 72 hrs by MTT assay; assay type: functional, cell-based; settings: K562, 72 h; how it was run: as §1
[9] = test system: Escherichia coli; test: Antibacterial activity against multi-resistant Escherichia coli C/16702 after 24 hrs; assay type: functional, organism-based
[10] = test system: Pseudomonas aeruginosa; test: Antibacterial activity against Pseudomonas aeruginosa CCM 3955 after 24 hrs; assay type: functional, organism-based
[11] = test system: A549; test: Cytostatic activity against human A549 cells after 72 hrs by MTT assay; assay type: functional, cell-based; settings: A549, 72 h; how it was run: as §1
[12] = test system: Candida albicans; test: Antifungal activity against Candida albicans after 48 hrs; assay type: functional, organism-based
[13] = test system: MRC5; test: Cytostatic activity against human MRC5 cells after 72 hrs by MTT assay; assay type: ADME, cell-based; settings: MRC5, 72 h; how it was run: as §1
[14] = test system: CCRF-CEM; test: Cytostatic activity against human CCRF-CEM cells after 72 hrs by MTT assay; assay type: functional, cell-based; how it was run: as §1
[15] = test system: Hepatitis C virus; test: Antiviral activity against Hepatitis C virus subtype 2a infected in human HuH7 cells; assay type: functional, organism-based, Hepacivirus hominis; settings: genotype 2a, Huh-7
[16] = test system: BJ; test: Cytostatic activity against human BJ cells after 72 hrs by MTT assay; assay type: ADME, cell-based; how it was run: as §1
[17] = test system: Candida parapsilosis; test: Antifungal activity against Candida parapsilosis after 48 hrs; assay type: functional, organism-based
[18] = test system: Candida tropicalis; test: Antifungal activity against Candida tropicalis after 48 hrs; assay type: functional, organism-based
[19] = test system: Hepatitis C virus; test: Antiviral activity against Hepatitis C virus subtype 1b infected in human HuH7 cells; assay type: functional, organism-based, Hepacivirus hominis; settings: genotype 1b, Huh-7
[20] = test system: Enterococcus faecalis; test: Antibacterial activity against Enterococcus faecalis CCM 4224 after 24 hrs; assay type: functional, organism-based
[21] = test system: Pichia kudriavzevii; test: Antifungal activity against Candida crusei after 48 hrs; assay type: functional, organism-based
[22] = Cytostatic activity against human CEM-DNR-bulk cells after 72 hrs by MTT assay; assay type: functional, cell-based; how it was run: as §1
[23] = Antiproliferative activity against human HeLaS3 cells after 72 hrs by XTT assay; assay type: functional, cell-based; settings: HeLa S3, 72 h; how it was run: as §2
[24] = test system: Escherichia coli; test: Antibacterial activity against Escherichia coli CCM 3954 after 24 hrs; assay type: functional, organism-based
[25] = test system: HepG2; test: Antiproliferative activity against human HepG2 cells after 72 hrs by XTT assay; assay type: functional, cell-based; settings: HepG2, 72 h
[26] = test system: Staphylococcus haemolyticus; test: Antibacterial activity against methicillin-resistant Staphylococcus haemolyticus A/16568 after 24 hrs; assay type: functional, organism-based
[27] = test system: HCT-116; test: Cytostatic activity against human HCT116 cells after 72 hrs by MTT assay; assay type: functional, cell-based; settings: HCT-116, 72 h; how it was run: as §1
[28] = test system: HCT-116; test: Cytostatic activity against p53-deficient human HCT116 cells after 72 hrs by MTT assay; assay type: functional, cell-based; settings: HCT-116, 72 h; how it was run: as §1

Compound	CC50 [1] [µM]	IC50 [2] [µM]	CC50 [3] [µM]	Activity [4]	Activity [5]	IC50 [6] [µM]	Activity [7]	IC50 [8] [µM]	Activity [9]	Activity [10]	IC50 [11] [µM]	Activity [12]	IC50 [13] [µM]	IC50 [14] [µM]	EC50 [15] [µM]	IC50 [16] [µM]	Activity [17]	Activity [18]	EC50 [19] [µM]	Activity [20]	also measured
C#Cc1cn([C@@H]2O[C@H](CO)[C@@H](O)[C@H]2O)c2ncnc(NC)c12	> 44	1.38	> 44	inactive	inactive	9.06	inactive	> 20	inactive	inactive	> 20	inactive	> 100	> 20	> 44	86	inactive	inactive	0.35	inactive	Activity [21]: inactive; IC50 [22]: 18.5 µM; IC50 [23]: > 20 µM; Activity [24]: inactive; IC50 [25]: > 15 µM; Activity [26]: inactive; IC50 [27]: > 20 µM; IC50 [28]: > 20 µM
Cc1nc(N)c2c(-c3ccco3)cn([C@@H]3O[C@H](CO)[C@@H](O)[C@H]3O)c2n1	> 44	> 20	> 44	inactive	inactive	> 20	inactive	> 20	inactive	inactive	> 20	inactive	> 100	> 100	> 44	> 100	inactive	inactive	> 44	inactive	Activity [21]: inactive; IC50 [22]: > 20 µM; IC50 [23]: > 20 µM; Activity [24]: inactive; IC50 [25]: > 20 µM; Activity [26]: inactive; IC50 [27]: > 20 µM; IC50 [28]: > 20 µM
Nc1nc(N)c2c(-c3ccccc3)cn([C@@H]3O[C@H](CO)[C@@H](O)[C@H]3O)c2n1	> 44	> 20	> 44	inactive	inactive	> 15	inactive	> 20	inactive	inactive	> 20	inactive	> 100	> 20	> 44	> 100	inactive	inactive	> 44	inactive	Activity [21]: inactive; IC50 [22]: > 20 µM; IC50 [23]: > 20 µM; Activity [24]: inactive; IC50 [25]: > 20 µM; Activity [26]: inactive; IC50 [27]: > 20 µM; IC50 [28]: > 20 µM
Cc1ncnc2c1c(-c1cc3ccccc3o1)cn2[C@@H]1O[C@H](CO)[C@@H](O)[C@H]1O	> 44	> 20	> 44	inactive	inactive	> 20	inactive	19.5	inactive	inactive	> 20	inactive	84.4	17.3	40.2	93.9	inactive	inactive	6.76	inactive	Activity [21]: inactive; IC50 [22]: > 20 µM; IC50 [23]: > 20 µM; Activity [24]: inactive; IC50 [25]: > 20 µM; Activity [26]: inactive; IC50 [27]: > 20 µM; IC50 [28]: > 20 µM
Cc1nc(N)c2c(-c3cccs3)cn([C@@H]3O[C@H](CO)[C@@H](O)[C@H]3O)c2n1	> 44	> 20	> 44	inactive	inactive	> 20	inactive	> 20	inactive	inactive	> 20	inactive	> 100	> 20	> 44	> 100	inactive	inactive	> 44	inactive	Activity [21]: inactive; IC50 [22]: > 20 µM; IC50 [23]: > 20 µM; Activity [24]: inactive; IC50 [25]: > 20 µM; Activity [26]: inactive; IC50 [27]: > 20 µM; IC50 [28]: > 20 µM
CSc1ncnc2c1c(-c1ccsc1)cn2[C@@H]1O[C@H](CO)[C@@H](O)[C@H]1O	> 44	> 20	> 44	inactive	inactive	4.59	inactive	0.45	inactive	inactive	> 20	inactive	> 100	> 20	> 44	95.8	inactive	inactive	10.9	inactive	Activity [21]: inactive; IC50 [22]: > 20 µM; IC50 [23]: > 20 µM; Activity [24]: inactive; IC50 [25]: > 15 µM; Activity [26]: inactive; IC50 [27]: > 20 µM; IC50 [28]: > 20 µM
